Measurements published in ChEMBL document CHEMBL1155577, “New annonaceous acetogenins from the roots of Uvaria calamistrata” (J Nat Prod, 2000).
≈ marks a conversion by molar mass, not a printed value.

Tests used:
Assay type in all cases: functional, cell-based
[1] = system: A2780; assay: Cytotoxicity against human A2780 cells by MTT assay
Method in brief: (§1)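 5-day MTT test on human tumor cells (KB epidermoid, HCT-8 ileocecal carcinoma, A2780 epithelial); cell-generated MTT-formazan solubilized in dimethyl sulfoxide and read as a measure of cell growth.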

[2] = Cytotoxicity against HCT cells by MTT assay; settings: Homo sapiens; method in brief: as §1
[3] = system: KB; assay: Cytotoxicity against human KB cells by MTT assay; method in brief: as §1

CCCCCCCCCC[C@@H](O)[C@H]1CC[C@H]([C@H](O)CCCCCC(O)CCCCCCCCCCC2=C[C@H](C)OC2=O)O1 (some centres not stated) [CALAMISTRIN C]
IC50 [1]: 0.00315 mg/L (≈ 0.00517 µM)
IC50 [2]: 0.00473 mg/L (≈ 0.00777 µM)
IC50 [3]: 0.0605 mg/L (≈ 0.0994 µM)

CCCCCCCCCC[C@H](O)[C@H]1CC[C@H]([C@H](O)CCCCCC(O)CCCCCCCCCCC2=C[C@H](C)OC2=O)O1 (some centres not stated) [CALAMISTRIN D]
IC50 [1]: 0.431 mg/L (≈ 0.708 µM)
IC50 [2]: 0.0732 mg/L (≈ 0.12 µM)
IC50 [3]: 0.0273 mg/L (≈ 0.0448 µM)

CCCCCCCC[C@H](O)[C@H]1CC[C@H]([C@H]2CC[C@H]([C@H](O)CCCCCCCCCCCC(O)CCC3=C[C@H](C)OC3=O)O2)O1 (some centres not stated) [CALAMISTRIN F]
IC50 [1]: 0.0366 mg/L (≈ 0.0588 µM)
IC50 [2]: 0.00227 mg/L (≈ 0.00364 µM)
IC50 [3]: 0.051 mg/L (≈ 0.0819 µM)

CCCCCCCC[C@@H](O)[C@H]1CC[C@H]([C@H]2CC[C@H]([C@H](O)CCCCCCCCCCC[C@@H](O)CCC3=C[C@H](C)OC3=O)O2)O1 [CALAMISTRIN G]
IC50 [1]: 0.00197 mg/L (≈ 0.00316 µM)
IC50 [2]: 0.00331 mg/L (≈ 0.00531 µM)
IC50 [3]: 0.02 mg/L (≈ 0.0321 µM)
